# Laboratory results as given in ChEMBL document CHEMBL1133321, “Synthesis of conformationally constrained analogues of KN62, a potent antagonist of the P2X7-receptor” (Bioorg Med Chem Lett, 2000).
# Key:
# [1] = Inhibition of ATP-stimulated [Ca2+] influx into macrophages loaded with fluorescent indicator fura-2-acetoxymethyl at 1000 nM concentration of compound; type: functional; conditions: Homo sapiens
# [2] = Inhibition of ATP-stimulated [Ca2+] influx into macrophages loaded with fluorescent indicator fura-2-acetoxymethyl at 500 nM concentration of compound; type: functional; conditions: Homo sapiens
# How it was run: (§1)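 Washed human macrophage cells (10⁶/mL) in HEPES-buffered saline were loaded with fura-2 acetoxymethyl ester for 20 min at 37 °C in the dark, in a stirred cuvette. Cells were preincubated with compound at the stated single concentration for 5 min at 37 °C before ATP stimulation. Ca²⁺ influx was read as the 340:380 nm excitation ratio at 500 nm emission, as percent inhibition. Three repeats.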
# [3] = Inhibition of ATP-stimulated [Ca2+] influx into macrophages loaded with fluorescent indicator fura-2-acetoxymethyl at 50 nM concentration of compound; type: functional; conditions: Homo sapiens; how it was run: as §1
# [4] = target: T1, P2X purinoceptor 7 (Homo sapiens, UniProt Q99572); test: Inhibitory concentration was evaluated against P2X purinoceptor 7
# T1 sequence (Q99572 whole entry): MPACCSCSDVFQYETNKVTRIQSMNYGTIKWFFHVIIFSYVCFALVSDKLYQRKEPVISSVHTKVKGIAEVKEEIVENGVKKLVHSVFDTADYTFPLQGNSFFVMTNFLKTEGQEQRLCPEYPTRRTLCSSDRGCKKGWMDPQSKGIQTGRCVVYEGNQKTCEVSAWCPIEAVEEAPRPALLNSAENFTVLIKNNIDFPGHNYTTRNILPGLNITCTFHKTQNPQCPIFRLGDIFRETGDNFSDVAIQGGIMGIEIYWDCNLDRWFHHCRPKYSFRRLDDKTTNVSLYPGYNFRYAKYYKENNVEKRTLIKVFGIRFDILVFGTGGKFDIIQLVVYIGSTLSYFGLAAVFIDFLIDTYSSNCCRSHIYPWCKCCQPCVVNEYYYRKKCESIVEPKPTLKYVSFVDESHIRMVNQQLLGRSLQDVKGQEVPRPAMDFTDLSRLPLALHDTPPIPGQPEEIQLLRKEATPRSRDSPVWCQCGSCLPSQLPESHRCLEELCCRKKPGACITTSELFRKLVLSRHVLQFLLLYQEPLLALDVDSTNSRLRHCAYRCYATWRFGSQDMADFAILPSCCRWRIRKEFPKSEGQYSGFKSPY
# How it was run: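 Human macrophage cells (10⁶/mL, washed, in HEPES-buffered saline) were fura-2-AM loaded for 20 min at 37 °C in the dark. Compounds (25–500 nM) were preincubated 5 min at 37 °C before ATP-stimulated Ca²⁺ influx was measured fluorimetrically (340:380 nm excitation ratio, 500 nm emission). IC50 is the mean from dose-response curves of at least three experiments.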
SMILES,inhibition at 1 µM [1],inhibition at 0.5 µM [2],inhibition at 0.05 µM [3],IC50 [4]
O=C([C@@H]1Cc2ccc(OS(=O)(=O)c3cccc4cnccc34)cc2CN1S(=O)(=O)c1cccc2cnccc12)N1CCN(c2ccccc2)CC1,25.8%,34.5%,1.66%,
CN([C@@H](Cc1ccc(OS(=O)(=O)c2cccc3cnccc23)cc1)C(=O)N1CCN(c2ccccc2)CC1)S(=O)(=O)c1cccc2cnccc12,100%,100%,94.4%,13.4 nM
O=C([C@@H]1Cc2ccc(OS(=O)(=O)c3cccc4cccnc34)cc2CN1S(=O)(=O)c1cccc2cccnc12)N1CCN(c2ccccc2)CC1,0%,3.4%,6.9%,
O=C([C@@H]1Cc2ccc(OS(=O)(=O)c3cccc4ccccc34)cc2CN1S(=O)(=O)c1cccc2ccccc12)N1CCN(c2ccccc2)CC1,0%,0%,0%,
O=C([C@@H]1Cc2ccc(OS(=O)(=O)c3cccc4ncccc34)cc2CN1S(=O)(=O)c1cccc2ncccc12)N1CCN(c2ccccc2)CC1,66%,72.4%,59%,
